Laboratory results reported in PMC3470735 (Nuclear medicine and biology, 2012).
“Also recorded” adds a separate entry of the source.

What was measured:
[1] = Complexation kinetics with Cu; type: physicochemical; settings: ligand 1 mM, Cu(II) 7 μM, AAIII 14 μM, 0.15 M NH4OAc pH 5.0, room temperature, 1 h
How it was run: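 Cu(II)–Arsenazo III reagent made in metal-free 0.15 M NH4OAc, pH 5.0 (14 μM AAIII, 7 μM Cu(II)), kept in the dark and stirred 2 h to equilibrate. Instrument zeroed against AAIII alone. Test compound was added from a 1 mM solution into the Cu(II)–AAIII cells at room temperature. A610 was read every 30 s for 1 h and compared with Cu(II)–AAIII alone.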

[2] = Biodistribution of 64Cu-labeled BFCs in female SCID mice; type: in vivo; settings: for radioactivity in blood (%ID/g): 24 h post-injection; for decrease of %ID/g in kidney by 24 h: by 24 h relative to 1 h
How it was run: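 Female SCID mice, n = 4/group, received 64Cu-labeled chelator (0.74 MBq in 100 μL saline) by tail-vein injection; labeling was done in 0.1 M NH4OAc, pH 5.5. At 1, 4 and 24 h, mice were anesthetized with 1-2% isoflurane and killed by cervical dislocation. Blood, lung, liver, spleen, pancreas, kidney, muscle and bone were weighed and gamma-counted. %ID/g was decay-corrected and normalized to tissue weight.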

[3] = cited from earlier work
[4] = In vitro rat serum stability of 64Cu-labeled chelators; type: in vitro ADME; settings: 37 °C, 48 h incubation, TLC
How it was run: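 Chelator was labeled with 64Cu in 0.1 M NH4OAc, pH ~5.5. Labeled complex (10 μL, ~3.7 MBq) was added to 90 μL rat serum at 37 °C. Aliquots taken at 1, 2, 4, 24 and 48 h were run on C-18 TLC in 10% NH4OAc:MeOH (3:7), and percent 64Cu still bound was determined.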

| SMILES | complexation kinetics with Cu(II) [1] | radioactivity in blood (%ID/g) [2] | decrease of %ID/g in kidney by 24 h [2] | stability of 64Cu complex in rat serum [3] | percentage of intact 64Cu complex in rat serum [4] |
| --- | --- | --- | --- | --- | --- |
| O=C(O)CNC(Cc1ccc([N+](=O)[O-])cc1)CN1CCN(CC(=O)O)CCN(CC(=O)O)CC1 (stereo not shown) [C-NE3TA, 4-carboxymethyl-7-[2-(carboxymethyl-amino)-3-(4-nitro-phenyl)-propyl]-[1,4,7]triazonan-1-yl-acetic acid] | formed complexes with Cu(II) almost immediately; also recorded: rapidly formed complexes with Cu(II) | 0.18 ± 0.06 %ID/g | 60% | – | – |
| O=C(O)CN1CCN(CCN(CC(=O)O)Cc2ccc([N+](=O)[O-])cc2)CCN(CC(=O)O)CC1 [N-NE3TA, 4-carboxymethyl-7-[2-[carboxymethyl-(4-nitro-benzyl)-amino]-ethyl]-[1,4,7]triazonan-1-yl-acetic acid] | formed complexes with Cu(II) almost immediately; also recorded: rapidly formed complexes with Cu(II) | 0.13 ± 0.06 %ID/g | 60% | – | – |
| O=C(O)CNCCN1CCN(CC(=O)O)CCN(CC(=O)O)CC1 [NE3TA] | – | – | – | high stability | – |
| Nc1ccc(CC2CN(CC(=O)O)CCN(CC(=O)O)CCN(CC(=O)O)CCN2CC(=O)O)cc1 (stereo not shown) [p-NH2-Bn-DOTA, 2-(4-aminobenzyl)-1,4,7,10-tetraazacyclododecane-1,4,7,10-tetraacetic acid, reference compound] | – | 0.47 ± 0.17 %ID/g | – | – | 93.9% |
| Nc1ccc(C[C@H]2CN(CC(=O)O)CCN(CC(=O)O)CCN2CC(=O)O)cc1 [p-NH2-Bn-NOTA, S-2-(4-aminobenzyl)-1,4,7-triazacyclononane-1,4,7-triacetic acid] | – | – | – | – | 97.9% |
